In ChEMBL document CHEMBL3244361, “B/C-cis- and -trans-1,3,4,9,10,10a-Hexahydro-2H-10,4a-methanoiminoethanophenanthrene (homo- and homoisomorphinan) derivatives as analgesics” (J Med Chem, 1977) one finds ED50 and Activity data, which are given here for 9 compounds.

Data set [1] relates to Mus musculus. In words: Analgesic activity in sc dosed mouse by hot plate assay. The data set is classed as functional. Background: In hot-plate and tail-flick tests a longer latency is read as antinociception.
Data set [2] has as its system Rhesus monkey. In words: Physical dependence capacity in rhesus monkey assessed as suppression/precipitation of abstinence syndrome at 0.4 to 6.4 mg/kg. The data set is classed as organism-based, Macaca mulatta. To be noted: in vivo. On the set-up: dose 0.4-6.4 mg/kg. A digest of the protocol: (§1)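 Monkey single-dose suppression test for physical dependence capacity. Abstinence signs were scored for suppression or precipitation across the dose range given in each line.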

The test system of data set [3] is Rhesus monkey. The data set can be described thus: Physical dependence capacity in rhesus monkey assessed as suppression/precipitation of abstinence syndrome at 4 mg/kg. To be noted: in vivo.
The species entered for data set [4] is Mus musculus.
Data set [5] relates to Rhesus monkey. The data set can be described thus: Narcotic antagonist activity in morphine-dependent monkey assessed as precipitation of abstinence syndrome. The conditions noted are these: Macaca mulatta. The data set is classed as functional, organism-based. A digest of the protocol:
as §1

Data set [6] has as its system Rhesus monkey. The data set can be described thus: Physical dependence capacity in rhesus monkey assessed as suppression/precipitation of abstinence syndrome at 0.5 to 1 mg/kg. The data set is classed as organism-based, Macaca mulatta. Details: dose 0.5-1 mg/kg. The conditions noted are these: in vivo. A digest of the protocol:
as §1

For data set [7], the system named is Rhesus monkey. The data set can be described thus: Physical dependence capacity in rhesus monkey assessed as suppression/precipitation of abstinence syndrome at 0.5 to 8 mg/kg. The data set is classed as organism-based, Macaca mulatta. On the set-up: dose 0.5-8 mg/kg. To be noted: in vivo. In a few lines: as §1
Data set [8] deals with Rhesus monkey. In words: Physical dependence capacity in rhesus monkey assessed as suppression/precipitation of abstinence syndrome at 0.5 to 4 mg/kg. On the set-up: dose 0.5-4 mg/kg. The data set is classed as organism-based, Macaca mulatta. To be noted: in vivo. In a few lines:
as §1

For data set [9], the system named is Mus musculus. The data set can be described thus: Toxicity in mouse at 50 mg/kg, sc. The data set is classed as organism-based. On the set-up: dose 50 mg/kg, route subcutaneous. To be noted: in vivo.

Activity calls are given as the source filed them. The calls are words filed in the database; no cut-off is given here.

The ED50 is the dose at which the effect has come halfway, by size or by number of responders.

In the data set with Mus musculus [1], `COc1ccc2c(c1)[C@@]13CCCC[C@H]1[C@@H](C2)CN(C)CC3` yielded an ED50 of 3.4 mg/kg.

For `Br.CN1CC[C@]23CCCC[C@H]2[C@@H](Cc2ccc(O)cc23)C1`, the Activity entry with Rhesus monkey [2] is on record as “Non-toxic”. In addition, in the data set on Mus musculus [1], it took a dose of 0.8 mg/kg to reach the 50% effect level (ED50).

Compound `COc1ccc2c(c1)[C@@]13CCCC[C@@H]1[C@@H](C2)CN(C)CC3` gave an ED50 in the data set with Mus musculus [1] of 8.1 mg/kg.

As to `Br.CN1CC[C@]23CCCC[C@@H]2[C@@H](Cc2ccc(O)cc23)C1`, in the data set on Rhesus monkey [3], the Activity entry is listed as “Toxic”. It took a dose of 2.1 mg/kg to reach the 50% effect level in the data set on Mus musculus [1] (ED50).

Regarding `C=CCN1CC[C@]23CCCC[C@H]2[C@@H](Cc2ccc(O)cc23)C1` (relative stereo), the ED50 result in the data set listed under Mus musculus [4] is “inactive”. Also, the outcome with Rhesus monkey [5] was inactive. For the same compound, in the data set with Rhesus monkey [6], the Activity result is listed as “Non-toxic”.

Turning to `Oc1ccc2c(c1)[C@@]13CCCC[C@H]1[C@@H](C2)CN(CC1CC1)CC3` (relative stereo), the Activity entry in the data set on Rhesus monkey [7] is on record as “Non-toxic”. Besides, the 50% effective dose (ED50) with Mus musculus [1] came out at 6.2 mg/kg. Further, in the data set on Rhesus monkey [5], the result was inactive.

As for `C=CCN1CC[C@]23CCCC[C@@H]2[C@@H](Cc2ccc(O)cc23)C1` (relative stereo), the Activity entry in the data set with Rhesus monkey [8] is “Non-toxic”. In the data set on Mus musculus [1], this compound returned an ED50 of 19.6 mg/kg. The outcome in the data set on Rhesus monkey [5] was inactive.

Turning to `Oc1ccc2c(c1)[C@@]13CCCC[C@@H]1[C@@H](C2)CN(CC1CC1)CC3` (relative stereo), the Activity entry is on record as “Non-toxic” with Rhesus monkey [8] and “Toxic” in the data set with Mus musculus [9]. The result in the data set on Rhesus monkey [5] was inactive.

Consider `CN1CC[C@]23c4c5ccc(O)c4O[C@H]2[C@@H](O)C=C[C@H]3[C@H]1C5.Cl` [MORPHINE HYDROCHLORIDE], for which, in the data set on Mus musculus [1], the ED50 was determined as 1.2 mg/kg.
